Laboratory results reported in paper PMC8603004 (EFSA Journal, 2021).
Where “and” joins values, the source holds several entries; their conditions need not be identical. Equal values may be shown once.

Columns and labels:
[1] = First in vivo toxicokinetic study; design: species or system male Wistar rats; settings: after 500 mg/kg bw 14C‐3‐NOP
In short: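 Male Wistar rats received a single oral dose of 500 mg/kg bw 14C-labelled test compound under OECD TG 417 and were killed 48 h post-dose. Total radioactivity was measured in plasma, excreta and selected organs and tissues. Tissue levels were expressed as μg test-compound-eq/g and recovery as % of applied dose.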

[2] = Second in vivo toxicokinetic study, metabolic profile in gut and plasma; design: species or system male Wistar rats; settings: urine 0 to 2 h of one animal, after 500 mg/kg bw 14C‐3‐NOP
In short: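 Single oral dose of 500 mg/kg bw 14C-labelled test compound to male Wistar rats. One animal per time point was killed at 1, 2 and 3 h post-dose and blood was collected. Stomach, small intestine, caecum and colon contents were removed for total radioactivity. Metabolites were characterised by NMR and/or LC/MS.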

[3] = ADME of 14C‐3‐NOP following single or multiple oral administration; type: in vivo, rat; settings: 500 mg/kg 14C‐3‐NOP, 1 h
[4] = tested on: testes and epididymides; Sertoli cells; assay: Mechanistic toxicity studies; design: species or system rats, dogs and non‐human primates
ADME in a lactating goat = type: in vivo
[5] = Second goat experiment, pre‐dosed 5 days; type: in vivo, lactating goat
[6] = ADME in four lactating cows; type: in vivo
[7] = Feeding study 1 in beef cattle, NOPA in plasma; type: in vivo; settings: bovine, oral, 284 mg/kg
[8] = Tolerance study in dairy cows; type: in vivo; settings: female, Holstein Friesian, cattle, liver, kidney, muscle, fat, oral
[9] = tested on: Holstein Friesian dairy cows; assay: Tolerance study in dairy cows; type: in vivo
[10] = tested on: Salmonella Typhimurium strains TA1535, TA1537, TA98, TA100, and Escherichia coli strain WP2 uvrA; assay: Bacterial reverse mutation assay of NOPA; type: cell-based; settings: strains TA1535 and TA100, presence and absence of S9 mix, up to 5,000 μg/plate
In short: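 Plate-incorporation reverse mutation test on the metabolite in S. Typhimurium TA1535, TA1537, TA98 and TA100 and E. coli WP2 uvrA, with and without liver microsomal activation. Concentrations were 3, 10, 33, 100, 333, 1,000, 2,500 and 5,000 μg/plate. Each concentration and each control was plated in triplicate, and positive and negative controls were included.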

[11] = tested on: whole blood human lymphocytes; assay: In vitro micronucleus test of NOPA; type: cell-based; settings: 229 to 1,321 μg/mL, with and without metabolic activation
In short: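 GLP micronucleus test (OECD TG 487) on the metabolite (purity 98.4%) in human whole-blood lymphocytes. Three concentrations from 229 to 1,321 μg/mL (top about 10 mmol/L) were analysed. Treatments were a short exposure (4 + 20 h recovery) with and without metabolic activation, and a continuous treatment without activation. Micronuclei were scored.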

[12] = tested on: peripheral blood reticulocytes; assay: In vivo micronucleus assay of NOPA in peripheral blood reticulocytes; design: species or system Fischer 344 Big Blue rats; settings: days 4 and 29
In short: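 Fischer 344 Big Blue rats, six per sex per group, were given the metabolite by oral gavage once daily for 28 days at 10 mL/kg in phosphate-buffered saline, pH 7.4. Males received 0, 150, 300 or 600 mg/kg bw/day and females 0, 250, 500 or 1,000 mg/kg bw/day. Peripheral blood was sampled on days 4 and 29, and micronucleated reticulocytes were counted by flow cytometry. Kit positive-control samples were run; there was no concurrent positive group.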

[13] = 28‐day oral gavage study with toxicokinetic evaluation of NOPA; type: in vivo, CByB6F1 Hybrid mice; settings: CByB6F1 Hybrid, mouse, plasma, oral, 700 mg/kg
CByB6F1 Hybrid mice = assay: as above; type: in vivo; settings: both sexes
[14] = Consumer exposure calculation to NOPA

O=C(O)CCO [3‐HPA, 3‐hydroxy‐propionic acid]
Urinary metabolite, share of the dose administered [1]: 7.2% | Urinary metabolite, share of the urine radioactivity [1]: 47.5% | Urinary metabolite, share of the urine radioactivity [2]: 58% | Metabolite in epididymis [3]: 60 % TRR | Metabolite in testes [3]: 84 % TRR | Metabolite in the small intestine ([3]; females): 46.5 % of TRR | Metabolite in the small intestine ([3]; males): 34.8 % of TRR | Testicular/epididymal findings ([4]; 10 days after sc administration): absence of any testicular/epididymal abnormality

O=C(O)CCO[N+](=O)[O-] [NOPA, 3‐nitrooxypropionic acid]
Urinary metabolite, share of the urine radioactivity [2]: 20% | Nitrate esters in milk, not detectable (LOD) (ADME in a lactating goat; milk collected 0–8 h post‐dose): < 0.82 mg 3‐NOP‐equivalent/kg | Nitrate esters in milk, not detectable (LOD) (ADME in a lactating goat; milk collected 8–24 h post‐dose): < 0.43 mg 3‐NOP‐equivalent/kg | Nitrate esters in the aqueous phase of plasma, not detectable (LOD) ([5]; LOD ≤ 0.07): < 0.07 mg/kg | Nitrate esters in the aqueous milk fraction, not detectable (LOD) ([5]; LOD ≤ 0.21): < 0.21 mg/kg | Amount in urine, not detected above the LOQ ([6]; any urine sample): ≤ 0.1 % of the dose | 3‐NOP and NOPA in total excreta, worst‐case scenario ([6]; dairy cows): ≤ 0.2% | Residue in milk, not found above the LOQ ([6]; in vivo): < 8 μg 3‐NOP‐equivalents/kg | Residue in tissues, not found above the LOQ ([6]; in vivo): < 21 μg 3‐NOP‐equivalents/kg | concentration at 180 min [7]: 22.3 to 207 ng/mL | concentration at 57 day [8]: < 5 ng/g | NOPA in milk, median of samples above 1 μg/kg ([9]; 80 mg 3‐NOP/kg feed DM): 1.74 µg/kg | NOPA in milk, median of samples above 1 μg/kg ([9]; 100 mg 3‐NOP/kg feed DM, 7 cows): 1.52 µg/kg | Gene mutations in bacteria [10]: induced gene mutations by base pair substitutions | Frequency of micronuclei [11]: No significant increase in the frequency of micronuclei | Incidence of MN‐RETs [12]: No significant increases in the incidence of MN‐RETs | half-life ([13]; female): 42 to 72 min | half-life ([13]; male): 30 to 84 min | Time of rapid increase of NOPA plasma concentration (CByB6F1 Hybrid mice): < 1 h | Susceptibility of Sertoli cells from dogs ([4]; ex vivo/in vitro cultures of seminiferous tubuli): not susceptible | Consumer exposure, maximum HRP ([14]; Adolescents): 0.2260 μg/kg bw per day | Consumer exposure, maximum HRP ([14]; Adults): 0.1293 μg/kg bw per day | Consumer exposure, maximum HRP ([14]; Elderly): 0.1162 μg/kg bw per day | Consumer exposure, maximum HRP ([14]; Infants): 0.4542 μg/kg bw per day | Consumer exposure, maximum HRP ([14]; Other children): 0.6 μg/kg bw per day and 0.5952 μg/kg bw per day | Consumer exposure, maximum HRP ([14]; Toddlers): 0.4674 μg/kg bw per day | Consumer exposure, maximum HRP ([14]; Very elderly): 0.1266 μg/kg bw per day | Maximum HRP as share of the established ADI ([14]; other children, ADI 1 mg/kg bw per day): 0.06%

O=C(O)C1OC(OCCCO[N+](=O)[O-])C(O)C(O)C1O (stereo not shown) [glucuronide of 3‐NOP]
Urinary metabolite, share of the urine radioactivity [2]: 11%
